Measurements: ChEMBL document CHEMBL4270513, “Replacement of Arg with Nle and modified D-Phe in the core sequence of MSHs, Ac-His-D-Phe-Arg-Trp-NH2, leads to hMC1R selectivity and pigmentation” (Eur J Med Chem, 2018)
Activity calls are given as the source filed them. The rule behind the calls is not given here. Square brackets hold non-standard residues; d marks the D form. Peptide text beside a SMILES is read from it. dPhe(4-CF3) = N[C@H](Cc1ccc(C(F)(F)F)cc1)C(=O)O; dPhe(4-Br) = N[C@H](Cc1ccc(Br)cc1)C(=O)O; Nle = CCCC[C@H](N)C(=O)O

Molecular target: T1, Melanocortin receptor 4 (Homo sapiens, UniProt P32245)
Assay: Agonist activity at human MC4R expressed in HEK293 cells after 3 mins by cAMP assay
Assay type: functional, cell-based

T1 sequence (P32245 whole entry): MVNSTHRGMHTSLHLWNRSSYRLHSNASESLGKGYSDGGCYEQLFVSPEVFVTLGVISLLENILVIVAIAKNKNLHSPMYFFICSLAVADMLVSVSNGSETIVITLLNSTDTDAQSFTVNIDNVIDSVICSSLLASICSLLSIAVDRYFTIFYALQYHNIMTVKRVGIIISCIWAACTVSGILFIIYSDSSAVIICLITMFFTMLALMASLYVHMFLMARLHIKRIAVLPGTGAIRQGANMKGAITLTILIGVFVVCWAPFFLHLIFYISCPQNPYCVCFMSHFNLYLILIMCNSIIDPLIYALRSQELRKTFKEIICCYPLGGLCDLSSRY

Compared with `CCCC[C@H](NC(=O)[C@@H](Cc1ccc(C(F)(F)F)cc1)NC(=O)[C@H](Cc1cnc[nH]1)NC(C)=O)C(=O)N[C@@H](Cc1c[nH]c2ccccc12)C(N)=O` (Ac-H[dPhe(4-CF3)][Nle]W-NH2), `CCCC[C@H](NC(=O)[C@@H](Cc1ccc(Br)cc1)NC(=O)[C@H](Cc1cnc[nH]1)NC(C)=O)C(=O)N[C@@H](Cc1c[nH]c2ccccc12)C(N)=O` (Ac-H[dPhe(4-Br)][Nle]W-NH2) is 11-fold lower in EC50: 407 nM for the first, 36 nM for the second.

Molecular target: T1, Melanocortin receptor 4
Assay: Displacement of [125I]-[Nle4,d-Phe7]-alpha-MSH from human MC4R expressed in HEK293 cells after 40 mins by gamma counting analysis
Assay type: cell-based

First: CCCC[C@H](NC(=O)[C@@H](Cc1ccc(C(F)(F)F)cc1)NC(=O)[C@H](Cc1cnc[nH]1)NC(C)=O)C(=O)N[C@@H](Cc1c[nH]c2ccccc12)C(N)=O (Ac-H[dPhe(4-CF3)][Nle]W-NH2)
Second: CCCC[C@H](NC(=O)[C@@H](Cc1ccc(Br)cc1)NC(=O)[C@H](Cc1cnc[nH]1)NC(C)=O)C(=O)N[C@@H](Cc1c[nH]c2ccccc12)C(N)=O (Ac-H[dPhe(4-Br)][Nle]W-NH2)
The IC50 of the first is 16-fold higher: 835 nM for the first, 53 nM for the second. The second is the more potent here.

Species: Homo sapiens
Assay: Selectivity ratio of EC50 for human MC4R to EC50 for human MC1R

`CCCC[C@H](NC(=O)[C@@H](Cc1ccc(C(F)(F)F)cc1)NC(=O)[C@H](Cc1cnc[nH]1)NC(C)=O)C(=O)N[C@@H](Cc1c[nH]c2ccccc12)C(N)=O` (Ac-H[dPhe(4-CF3)][Nle]W-NH2) gave a Ratio EC50 of 41.

Molecular target: T2, Melanocortin receptor 3 (Homo sapiens, UniProt P41968)
Assay: Displacement of [125I]-[Nle4,d-Phe7]-alpha-MSH from human MC3R expressed in HEK293 cells after 40 mins by gamma counting analysis
Assay type: cell-based

T2 sequence (P41968 whole entry): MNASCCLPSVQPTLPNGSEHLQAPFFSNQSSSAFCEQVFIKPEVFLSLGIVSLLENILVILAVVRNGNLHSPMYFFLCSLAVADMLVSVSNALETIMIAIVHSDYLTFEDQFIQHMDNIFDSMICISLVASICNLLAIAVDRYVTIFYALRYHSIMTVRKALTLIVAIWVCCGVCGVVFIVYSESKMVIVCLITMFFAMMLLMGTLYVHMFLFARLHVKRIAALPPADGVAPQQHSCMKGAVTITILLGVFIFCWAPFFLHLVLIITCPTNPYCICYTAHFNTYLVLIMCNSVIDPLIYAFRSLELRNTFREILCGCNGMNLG

Compared with `CCCC[C@H](NC(=O)[C@@H](Cc1ccc(C(F)(F)F)cc1)NC(=O)[C@H](Cc1cnc[nH]1)NC(C)=O)C(=O)N[C@@H](Cc1c[nH]c2ccccc12)C(N)=O` (Ac-H[dPhe(4-CF3)][Nle]W-NH2), `CCCC[C@H](NC(=O)[C@@H](Cc1ccc(Br)cc1)NC(=O)[C@H](Cc1cnc[nH]1)NC(C)=O)C(=O)N[C@@H](Cc1c[nH]c2ccccc12)C(N)=O` (Ac-H[dPhe(4-Br)][Nle]W-NH2) is 2.5-fold higher in IC50: 90 nM for the first, 224 nM for the second. The first is the more potent here.

Molecular target: T2, Melanocortin receptor 3
Assay: Agonist activity at human MC3R expressed in HEK293 cells at 10 uM after 3 mins by cAMP assay relative to MT-2
Assay type: functional, cell-based
In short: (§1)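 cAMP produced at a single 10 μM peptide concentration, expressed as % of the response to MT-II run as control; 0% accumulation reported as no activity.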

Going from `CCCC[C@H](NC(=O)[C@@H](Cc1ccc(C(F)(F)F)cc1)NC(=O)[C@H](Cc1cnc[nH]1)NC(C)=O)C(=O)N[C@@H](Cc1c[nH]c2ccccc12)C(N)=O` (Ac-H[dPhe(4-CF3)][Nle]W-NH2) to `CCCC[C@H](NC(=O)[C@@H](Cc1ccc(Br)cc1)NC(=O)[C@H](Cc1cnc[nH]1)NC(C)=O)C(=O)N[C@@H](Cc1c[nH]c2ccccc12)C(N)=O` (Ac-H[dPhe(4-Br)][Nle]W-NH2), the Activity rises from 85% to 93%.

Molecular target: T3, Melanocyte-stimulating hormone receptor (Homo sapiens, UniProt Q01726)
Assay: Agonist activity at human MC1R expressed in HEK293 cells after 3 mins by cAMP assay
Assay type: functional, cell-based
Target sequence in this assay (Q01726 whole entry): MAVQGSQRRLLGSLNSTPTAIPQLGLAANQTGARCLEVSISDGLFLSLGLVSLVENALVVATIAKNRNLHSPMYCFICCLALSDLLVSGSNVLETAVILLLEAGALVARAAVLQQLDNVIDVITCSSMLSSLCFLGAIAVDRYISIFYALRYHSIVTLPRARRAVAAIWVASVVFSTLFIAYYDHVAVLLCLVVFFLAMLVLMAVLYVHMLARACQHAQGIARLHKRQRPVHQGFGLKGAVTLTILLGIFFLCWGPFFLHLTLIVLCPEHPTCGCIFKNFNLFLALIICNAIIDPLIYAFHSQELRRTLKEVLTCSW

`CCCC[C@H](NC(=O)[C@@H](Cc1ccc(C(F)(F)F)cc1)NC(=O)[C@H](Cc1cnc[nH]1)NC(C)=O)C(=O)N[C@@H](Cc1c[nH]c2ccccc12)C(N)=O` (Ac-H[dPhe(4-CF3)][Nle]W-NH2) and `CCCC[C@H](NC(=O)[C@@H](Cc1ccc(Br)cc1)NC(=O)[C@H](Cc1cnc[nH]1)NC(C)=O)C(=O)N[C@@H](Cc1c[nH]c2ccccc12)C(N)=O` (Ac-H[dPhe(4-Br)][Nle]W-NH2) are within 1.5-fold of each other in EC50: 10 nM for the first, 11 nM for the second.

Test system: Anolis carolinensis
Assay: Induction of pigmentation effect in lizard at 3 ug/g, ip at 1 hr post dose
Assay type: functional, organism-based
In short: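 Anolis carolinensis lizards, peptide dissolved in saline at 1 mM, single intraperitoneal dose of 3 μg/g body weight; vehicle-injected animals as control. Skin colour change versus pre-injection appearance scored visually and photographed, followed up to 24 h.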

In the case of `CCCC[C@H](NC(=O)[C@@H](Cc1ccc(C(F)(F)F)cc1)NC(=O)[C@H](Cc1cnc[nH]1)NC(C)=O)C(=O)N[C@@H](Cc1c[nH]c2ccccc12)C(N)=O` (Ac-H[dPhe(4-CF3)][Nle]W-NH2), the Activity is reported as “Active”.

Molecular target: T2, Melanocortin receptor 3
Assay: Displacement of [125I]-[Nle4,d-Phe7]-alpha-MSH from human MC3R expressed in HEK293 cells at 10 uM after 40 mins by gamma counting analysis relative to control
Assay type: cell-based
In short: (§2)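 Binding efficiency = maximal % displacement of [125I]-NDP-α-MSH observed at 10 μM peptide; 0% displacement at 10 μM scored as no binding.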

First: CCCC[C@H](NC(=O)[C@@H](Cc1ccc(C(F)(F)F)cc1)NC(=O)[C@H](Cc1cnc[nH]1)NC(C)=O)C(=O)N[C@@H](Cc1c[nH]c2ccccc12)C(N)=O (Ac-H[dPhe(4-CF3)][Nle]W-NH2)
Second: CCCC[C@H](NC(=O)[C@@H](Cc1ccc(Br)cc1)NC(=O)[C@H](Cc1cnc[nH]1)NC(C)=O)C(=O)N[C@@H](Cc1c[nH]c2ccccc12)C(N)=O (Ac-H[dPhe(4-Br)][Nle]W-NH2)
The %max of the first is higher: 62% for the first, 51% for the second.

Molecular target: T3, Melanocyte-stimulating hormone receptor
Assay: Displacement of [125I]-[Nle4,d-Phe7]-alpha-MSH from human MC1R expressed in HEK293 cells at 10 uM after 40 mins by gamma counting analysis relative to control
Assay type: cell-based
In short: as §2
Target sequence in this assay (Q01726 whole entry, looked up): as the sequence (Q01726 whole entry) above

Going from `CCCC[C@H](NC(=O)[C@@H](Cc1ccc(C(F)(F)F)cc1)NC(=O)[C@H](Cc1cnc[nH]1)NC(C)=O)C(=O)N[C@@H](Cc1c[nH]c2ccccc12)C(N)=O` (Ac-H[dPhe(4-CF3)][Nle]W-NH2) to `CCCC[C@H](NC(=O)[C@@H](Cc1ccc(Br)cc1)NC(=O)[C@H](Cc1cnc[nH]1)NC(C)=O)C(=O)N[C@@H](Cc1c[nH]c2ccccc12)C(N)=O` (Ac-H[dPhe(4-Br)][Nle]W-NH2), the %max rises from 49% to 61%.

Molecular target: T4, Melanocortin receptor 5 (Homo sapiens, UniProt P33032)
Assay: Agonist activity at human MC5R expressed in HEK293 cells at 10 uM after 3 mins by cAMP assay relative to MT-2
Assay type: functional, cell-based
In short: as §1

T4 sequence (P33032 whole entry): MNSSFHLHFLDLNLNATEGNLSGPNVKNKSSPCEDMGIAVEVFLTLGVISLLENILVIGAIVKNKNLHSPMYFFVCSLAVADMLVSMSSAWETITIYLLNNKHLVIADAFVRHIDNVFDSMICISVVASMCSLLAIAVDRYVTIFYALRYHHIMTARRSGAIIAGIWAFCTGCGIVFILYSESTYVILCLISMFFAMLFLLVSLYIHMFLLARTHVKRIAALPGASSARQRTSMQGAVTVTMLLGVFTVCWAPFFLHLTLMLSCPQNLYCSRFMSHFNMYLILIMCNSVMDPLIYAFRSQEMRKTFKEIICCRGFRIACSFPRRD

Compared with `CCCC[C@H](NC(=O)[C@@H](Cc1ccc(C(F)(F)F)cc1)NC(=O)[C@H](Cc1cnc[nH]1)NC(C)=O)C(=O)N[C@@H](Cc1c[nH]c2ccccc12)C(N)=O` (Ac-H[dPhe(4-CF3)][Nle]W-NH2), `CCCC[C@H](NC(=O)[C@@H](Cc1ccc(Br)cc1)NC(=O)[C@H](Cc1cnc[nH]1)NC(C)=O)C(=O)N[C@@H](Cc1c[nH]c2ccccc12)C(N)=O` (Ac-H[dPhe(4-Br)][Nle]W-NH2) is lower in Activity: 44% for the first, 33% for the second.

Molecular target: T4, Melanocortin receptor 5
Assay: Agonist activity at human MC5R expressed in HEK293 cells after 3 mins by cAMP assay
Assay type: functional, cell-based

`CCCC[C@H](NC(=O)[C@@H](Cc1ccc(C(F)(F)F)cc1)NC(=O)[C@H](Cc1cnc[nH]1)NC(C)=O)C(=O)N[C@@H](Cc1c[nH]c2ccccc12)C(N)=O` (Ac-H[dPhe(4-CF3)][Nle]W-NH2) and `CCCC[C@H](NC(=O)[C@@H](Cc1ccc(Br)cc1)NC(=O)[C@H](Cc1cnc[nH]1)NC(C)=O)C(=O)N[C@@H](Cc1c[nH]c2ccccc12)C(N)=O` (Ac-H[dPhe(4-Br)][Nle]W-NH2) cannot be ordered by EC50: > 1000 nM for the first, > 1000 nM for the second.

Species: Homo sapiens
Assay: Selectivity ratio of EC50 for human MC5R to EC50 for human MC1R

With `CCCC[C@H](NC(=O)[C@@H](Cc1ccc(C(F)(F)F)cc1)NC(=O)[C@H](Cc1cnc[nH]1)NC(C)=O)C(=O)N[C@@H](Cc1c[nH]c2ccccc12)C(N)=O` (Ac-H[dPhe(4-CF3)][Nle]W-NH2) the Ratio EC50 was > 100.

Molecular target: T3, Melanocyte-stimulating hormone receptor
Assay: Agonist activity at human MC1R expressed in HEK293 cells at 10 uM after 3 mins by cAMP assay relative to MT-2
Assay type: functional, cell-based
In short: as §1
Target sequence in this assay (Q01726 whole entry, looked up): as the sequence (Q01726 whole entry) above

`CCCC[C@H](NC(=O)[C@@H](Cc1ccc(C(F)(F)F)cc1)NC(=O)[C@H](Cc1cnc[nH]1)NC(C)=O)C(=O)N[C@@H](Cc1c[nH]c2ccccc12)C(N)=O` (Ac-H[dPhe(4-CF3)][Nle]W-NH2) and `CCCC[C@H](NC(=O)[C@@H](Cc1ccc(Br)cc1)NC(=O)[C@H](Cc1cnc[nH]1)NC(C)=O)C(=O)N[C@@H](Cc1c[nH]c2ccccc12)C(N)=O` (Ac-H[dPhe(4-Br)][Nle]W-NH2) are the same in Activity: 100% for the first, 100% for the second.

Species: Homo sapiens
Assay: Selectivity ratio of EC50 for human MC3R to EC50 for human MC1R

Compound `CCCC[C@H](NC(=O)[C@@H](Cc1ccc(C(F)(F)F)cc1)NC(=O)[C@H](Cc1cnc[nH]1)NC(C)=O)C(=O)N[C@@H](Cc1c[nH]c2ccccc12)C(N)=O` (Ac-H[dPhe(4-CF3)][Nle]W-NH2) has a Ratio EC50 of 25.

Molecular target: T4, Melanocortin receptor 5
Assay: Displacement of [125I]-[Nle4,d-Phe7]-alpha-MSH from human MC5R expressed in HEK293 cells at 10 uM after 40 mins by gamma counting analysis relative to control
Assay type: cell-based
In short: as §2

Compared with `CCCC[C@H](NC(=O)[C@@H](Cc1ccc(C(F)(F)F)cc1)NC(=O)[C@H](Cc1cnc[nH]1)NC(C)=O)C(=O)N[C@@H](Cc1c[nH]c2ccccc12)C(N)=O` (Ac-H[dPhe(4-CF3)][Nle]W-NH2), `CCCC[C@H](NC(=O)[C@@H](Cc1ccc(Br)cc1)NC(=O)[C@H](Cc1cnc[nH]1)NC(C)=O)C(=O)N[C@@H](Cc1c[nH]c2ccccc12)C(N)=O` (Ac-H[dPhe(4-Br)][Nle]W-NH2) is lower in %max: 37% for the first, 0% for the second.

Molecular target: T4, Melanocortin receptor 5
Assay: Displacement of [125I]-[Nle4,d-Phe7]-alpha-MSH from human MC5R expressed in HEK293 cells after 40 mins by gamma counting analysis
Assay type: cell-based

With `CCCC[C@H](NC(=O)[C@@H](Cc1ccc(C(F)(F)F)cc1)NC(=O)[C@H](Cc1cnc[nH]1)NC(C)=O)C(=O)N[C@@H](Cc1c[nH]c2ccccc12)C(N)=O` (Ac-H[dPhe(4-CF3)][Nle]W-NH2) the IC50 was 37 nM.

Molecular target: T2, Melanocortin receptor 3
Assay: Agonist activity at human MC3R expressed in HEK293 cells after 3 mins by cAMP assay
Assay type: functional, cell-based

Going from `CCCC[C@H](NC(=O)[C@@H](Cc1ccc(C(F)(F)F)cc1)NC(=O)[C@H](Cc1cnc[nH]1)NC(C)=O)C(=O)N[C@@H](Cc1c[nH]c2ccccc12)C(N)=O` (Ac-H[dPhe(4-CF3)][Nle]W-NH2) to `CCCC[C@H](NC(=O)[C@@H](Cc1ccc(Br)cc1)NC(=O)[C@H](Cc1cnc[nH]1)NC(C)=O)C(=O)N[C@@H](Cc1c[nH]c2ccccc12)C(N)=O` (Ac-H[dPhe(4-Br)][Nle]W-NH2), the EC50 falls from 252 nM to 57 nM (4.4-fold). The second is the more potent here.

Molecular target: T3, Melanocyte-stimulating hormone receptor
Assay: Displacement of [125I]-[Nle4,d-Phe7]-alpha-MSH from human MC1R expressed in HEK293 cells after 40 mins by gamma counting analysis
Assay type: cell-based
Target sequence in this assay (Q01726 whole entry): as above

Going from `CCCC[C@H](NC(=O)[C@@H](Cc1ccc(C(F)(F)F)cc1)NC(=O)[C@H](Cc1cnc[nH]1)NC(C)=O)C(=O)N[C@@H](Cc1c[nH]c2ccccc12)C(N)=O` (Ac-H[dPhe(4-CF3)][Nle]W-NH2) to `CCCC[C@H](NC(=O)[C@@H](Cc1ccc(Br)cc1)NC(=O)[C@H](Cc1cnc[nH]1)NC(C)=O)C(=O)N[C@@H](Cc1c[nH]c2ccccc12)C(N)=O` (Ac-H[dPhe(4-Br)][Nle]W-NH2), the IC50 falls from 339 nM to 154 nM (2.2-fold). The second is the more potent here.
